Measured values reported in ChEMBL document CHEMBL2434965, “Lead optimization of an acylhydrazone scaffold possessing antiviral activity against Lassa virus” (Bioorg Med Chem Lett, 2013).
pEC50: −log10 of the molar value. Calls of active or inactive are those of the source. No cut-off for these calls is given here.

Tests used:
Lassa virus [1] = experiment: Antiviral activity against Lassa virus pseudotype containing envelope glycoprotein incorporated in lentivirus infected in human 293T/17 cells by luciferase reporter gene assay; assay type: functional, organism-based; details: Mammarenavirus lassaense, HEK-293T
Procedure, shortened: (§1)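 Lentivirus-based pseudotypes bearing arenavirus envelope glycoprotein. Each run used three or four replicates per concentration, typically 7 to 14 concentrations spaced 0.25 to 0.7 log apart, up to 50 µM. EC50 per experiment came from a four-parameter one-site dose-response fit. Values across experiments were averaged as geometric means, with relative standard error given as SD/√n relative to the mean.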

Guanarito virus = experiment: Antiviral activity against Guanarito virus pseudotype containing viral envelope; assay type: functional; details: Mammarenavirus guanaritoense; procedure, shortened: as §1
Tacaribe virus = experiment: Antiviral activity against Tacaribe virus pseudotype containing viral envelope; assay type: functional, organism-based; details: Mammarenavirus tacaribeense; procedure, shortened: as §1
Junin virus = experiment: Antiviral activity against Junin virus pseudotype containing viral envelope; assay type: functional, organism-based; details: Mammarenavirus juninense; procedure, shortened: as §1
Machupo mammarenavirus = experiment: Antiviral activity against Machupo virus pseudotype containing viral envelope; assay type: functional; details: Mammarenavirus machupoense; procedure, shortened: as §1
Sabia virus = experiment: Antiviral activity against Sabia virus pseudotype containing viral envelope; assay type: functional; procedure, shortened: as §1
Lassa virus [2] = experiment: Antiviral activity against Lassa virus by plaque reduction assay; assay type: functional, organism-based; details: Mammarenavirus lassaense

Structure (SMILES): COc1cccc(/C(C)=N/NC(=O)C2CC2)c1
- pEC50 (Lassa virus [1]): < 4.30

Structure (SMILES): C/C(=N\NC(=O)[C@@H]1C[C@H]1c1ccccc1)c1ccc(NC(=O)c2ccco2)cc1
- pEC50 (Guanarito virus): 6.92
- pEC50 (Tacaribe virus): 6.20
- pEC50 (Junin virus): 6.10
- pEC50 (Machupo mammarenavirus): 6.14
- pEC50 (Lassa virus [1]): 9.47
- pEC50 (Sabia virus): 6.89
- Activity (Lassa virus [2]): Active

Structure (SMILES): C/C(=N\NC(=O)[C@@H]1C[C@H]1c1ccccc1)c1ccccc1 (relative stereo)
- pEC50 (Lassa virus [1]): 7.33

Structure (SMILES): C/C(=N\NC(=O)[C@@H]1C[C@H]1c1ccccc1)c1ccccc1Cl (relative stereo)
- pEC50 (Lassa virus [1]): 6.49

Structure (SMILES): C/C(=N\NC(=O)[C@@H]1C[C@H]1c1ccccc1)c1ccc(Cl)cc1 (relative stereo)
- pEC50 (Lassa virus [1]): 7.70

Structure (SMILES): C/C(=N\NC(=O)[C@@H]1C[C@H]1c1ccccc1)c1cccc(Br)c1 (relative stereo)
- pEC50 (Lassa virus [1]): 7.25

Structure (SMILES): C/C(=N\NC(=O)[C@@H]1C[C@H]1c1ccccc1)c1ccc(Br)cc1 (relative stereo)
- pEC50 (Lassa virus [1]): 6.33

Structure (SMILES): C/C(=N\NC(=O)[C@@H]1C[C@H]1c1ccccc1)c1cccc([N+](=O)[O-])c1 (relative stereo)
- pEC50 (Lassa virus [1]): 6.60

Structure (SMILES): C/C(=N\NC(=O)[C@@H]1C[C@H]1c1ccccc1)c1ccc([N+](=O)[O-])cc1 (relative stereo)
- pEC50 (Lassa virus [1]): 7.21

Structure (SMILES): C/C(=N\NC(=O)[C@@H]1C[C@H]1c1ccccc1)c1ccccc1O (relative stereo)
- pEC50 (Lassa virus [1]): 6.24

Structure (SMILES): C/C(=N\NC(=O)[C@@H]1C[C@H]1c1ccccc1)c1cccc(O)c1 (relative stereo)
- pEC50 (Lassa virus [1]): 7.03

Structure (SMILES): C/C(=N\NC(=O)[C@@H]1C[C@H]1c1ccccc1)c1ccc(O)cc1 (relative stereo)
- pEC50 (Lassa virus [1]): 8.64

Structure (SMILES): COc1cccc(/C(C)=N/NC(=O)[C@@H]2C[C@H]2c2ccccc2)c1 (relative stereo)
- pEC50 (Lassa virus [1]): 7.38

Structure (SMILES): COc1ccc(/C(C)=N/NC(=O)[C@@H]2C[C@H]2c2ccccc2)cc1 (relative stereo)
- pEC50 (Lassa virus [1]): 8.40

Structure (SMILES): C/C(=N\NC(=O)[C@@H]1C[C@H]1c1ccccc1)c1cccc(C)c1 (relative stereo)
- pEC50 (Lassa virus [1]): 7.24

Structure (SMILES): C/C(=N\NC(=O)[C@@H]1C[C@H]1c1ccccc1)c1ccc(C)cc1 (relative stereo)
- pEC50 (Lassa virus [1]): 8.05

Structure (SMILES): C/C(=N\NC(=O)[C@@H]1C[C@H]1c1ccccc1)c1cccc(C)c1C (relative stereo)
- pEC50 (Lassa virus [1]): 6.10

Structure (SMILES): C/C(=N\NC(=O)[C@@H]1C[C@H]1c1ccccc1)c1ccc(C)cc1C (relative stereo)
- pEC50 (Lassa virus [1]): 6.77

Structure (SMILES): C/C(=N\NC(=O)[C@@H]1C[C@H]1c1ccccc1)c1ccc(C)c(C)c1 (relative stereo)
- pEC50 (Lassa virus [1]): 8.41

Structure (SMILES): C/C(=N\NC(=O)[C@@H]1C[C@H]1c1ccccc1)c1ccc(Cl)c(Cl)c1 (relative stereo)
- pEC50 (Lassa virus [1]): 7.14

Structure (SMILES): COc1ccc(/C(C)=N/NC(=O)[C@@H]2C[C@H]2c2ccccc2)cc1OC (relative stereo)
- pEC50 (Lassa virus [1]): 6.35

Structure (SMILES): C/C(=N\NC(=O)[C@@H]1C[C@H]1c1ccccc1)c1ccc(C2CCCCC2)cc1 (relative stereo)
- pEC50 (Lassa virus [1]): 7.62

Structure (SMILES): C/C(=N\NC(=O)[C@@H]1C[C@H]1c1ccccc1)c1ccc(-c2ccccc2)cc1 (relative stereo)
- pEC50 (Lassa virus [1]): 8.89

Structure (SMILES): CC(=O)Nc1ccc(/C(C)=N/NC(=O)[C@@H]2C[C@H]2c2ccccc2)cc1 (relative stereo)
- pEC50 (Lassa virus [1]): 8.59

Structure (SMILES): C/C(=N\NC(=O)[C@@H]1C[C@H]1c1ccccc1)c1ccc(NC(=O)C2CC2)cc1 (relative stereo)
- pEC50 (Lassa virus [1]): 8.68

Structure (SMILES): C/C(=N\NC(=O)[C@@H]1C[C@H]1c1ccccc1)c1cccc(NC(=O)c2cccs2)c1 (relative stereo)
- pEC50 (Lassa virus [1]): 5.20

Structure (SMILES): C/C(=N\NC(=O)[C@@H]1C[C@H]1c1ccccc1)c1ccc(NC(=O)c2ccc(Cl)s2)cc1 (relative stereo)
- pEC50 (Lassa virus [1]): 9.02

Structure (SMILES): C/C(=N\NC(=O)[C@H]1C[C@@H]1c1ccccc1)c1ccc(NC(=O)c2ccco2)cc1 (relative stereo)
- pEC50 (Lassa virus [1]): 9.47

Structure (SMILES): C/C(=N\NC(=O)[C@@H]1C[C@H]1c1ccc(C(C)(C)C)cc1)c1ccccc1 (relative stereo)
- pEC50 (Lassa virus [1]): 7.82

Structure (SMILES): C/C(=N\NC(=O)[C@@H]1C[C@H]1c1ccc(C(C)(C)C)cc1)c1ccc(Cl)cc1 (relative stereo)
- pEC50 (Lassa virus [1]): 8.18

Structure (SMILES): C/C(=N\NC(=O)[C@@H]1C[C@H]1c1ccccc1)c1ccc(F)cc1 (relative stereo)
- pEC50 (Lassa virus [1]): 7.28

Structure (SMILES): C/C(=N\NC(=O)[C@@H]1C[C@H]1c1ccc(C(C)(C)C)cc1)c1ccc(F)cc1 (relative stereo)
- pEC50 (Lassa virus [1]): 7.80

Structure (SMILES): C/C(=N\NC(=O)[C@@H]1C[C@H]1c1ccccc1)c1cccc(NC(=O)c2ccccc2F)c1 (relative stereo)
- pEC50 (Lassa virus [1]): 5.04

Structure (SMILES): C/C(=N\NC(=O)[C@@H]1C[C@H]1c1ccc(C(C)(C)C)cc1)c1cccc(NC(=O)c2ccccc2F)c1 (relative stereo)
- pEC50 (Lassa virus [1]): 6.11
